From ChEMBL document CHEMBL4229490, “Cytotoxic and NF-κB and mitochondrial transmembrane potential inhibitory pentacyclic triterpenoids from Syzygium corticosum and their semi-synthetic derivatives” (Bioorg Med Chem, 2018)
Values after ≈ are worked out from the molar mass of the structure shown.

Assays:
[1] = test system: HT-29; assay: Cytotoxicity against human HT-29 cells assessed as reduction in cell viability after 72 hrs by CellTiter 96 aqueous one solution assay; assay type: functional, cell-based; details: HT-29, 72 h
How it was run: (§1)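 Cells grown in RPMI 1640 with 10% FBS, penicillin and streptomycin; log-phase cells trypsinized, seeded, left overnight at 37 °C in 5% CO₂, then exposed 72 h to samples diluted from DMSO, with DMSO vehicle and paclitaxel control. Viability read by absorbance. IC50 taken relative to vehicle by nonlinear regression; triplicate, three independent experiments.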

[2] = test system: OVCAR-3; assay: Cytotoxicity against human OVCAR3 cells assessed as reduction in cell viability after 72 hrs by CellTiter 96 aqueous one solution assay; assay type: functional, cell-based; details: OVCAR-3, 72 h; how it was run: as §1
[3] = test system: MDA-MB-435; assay: Cytotoxicity against human MDA-MB-435 cells assessed as reduction in cell viability after 72 hrs by CellTiter 96 aqueous one solution assay; assay type: functional, cell-based; details: MDA-MB-435, 72 h; how it was run: as §1
[4] = molecular target: Transcription factor p65 (Homo sapiens, UniProt Q04206); assay: Inhibition of biotinylated consensus sequence binding to NF-kB p65 in human HeLa nuclear extracts after 3 hrs by ELISA
[5] = test system: MDA-MB-231; assay: Cytotoxicity against human MDA-MB-231 cells assessed as reduction in cell viability after 72 hrs by CellTiter 96 aqueous one solution assay; assay type: functional, cell-based; details: MDA-MB-231, 72 h; how it was run: as §1
[6] = test system: HT-29; assay: Inhibition of mitochondrial membrane potential in human HT-29 cells after 3 hrs by JC-1 staining based fluorescence assay; assay type: functional, cell-based; details: HT-29, 3 h
[7] = test system: HeLa; assay: Cytotoxicity against human HeLa cells assessed as reduction in cell viability after 72 hrs by CellTiter 96 aqueous one solution assay; assay type: functional, cell-based
[8] = test system: DU-145; assay: Cytotoxicity against human DU145 cells assessed as reduction in cell viability after 72 hrs by CellTiter 96 aqueous one solution assay; assay type: functional, cell-based; details: DU-145, 72 h

Transcription factor p65, sequence (Q04206 whole entry): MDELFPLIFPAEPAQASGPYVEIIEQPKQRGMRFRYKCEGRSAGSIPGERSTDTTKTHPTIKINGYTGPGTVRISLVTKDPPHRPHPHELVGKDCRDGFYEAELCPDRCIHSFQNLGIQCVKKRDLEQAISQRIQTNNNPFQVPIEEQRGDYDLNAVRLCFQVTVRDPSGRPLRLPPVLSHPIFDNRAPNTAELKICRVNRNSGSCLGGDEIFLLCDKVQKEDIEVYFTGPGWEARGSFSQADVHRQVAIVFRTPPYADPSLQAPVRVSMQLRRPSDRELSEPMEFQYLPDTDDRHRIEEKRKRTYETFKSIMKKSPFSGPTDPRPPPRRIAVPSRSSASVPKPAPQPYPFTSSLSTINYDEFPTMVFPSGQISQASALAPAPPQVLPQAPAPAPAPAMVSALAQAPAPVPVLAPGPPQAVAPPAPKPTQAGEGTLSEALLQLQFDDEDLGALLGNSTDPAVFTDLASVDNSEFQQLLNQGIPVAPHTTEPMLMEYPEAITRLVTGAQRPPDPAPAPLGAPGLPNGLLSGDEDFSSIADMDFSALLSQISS

Structure (SMILES) | IC50 [1] | IC50 [2] [µM] | IC50 [3] | IC50 [4] [µM] | IC50 [5] [µM] | IC50 [6] [µM] | IC50 [7] [µg/mL] | IC50 [8] [µg/mL]
CC1=CC(=O)CC(C)(C)[C@@]1(O)/C=C/[C@@H](C)O [BLUMENOL A] | > 10 µM | > 10 | > 10 µM | > 10 | > 10 | > 10 | – | –
CC1=CC(=O)CC(C)(C)[C@H]1/C=C/[C@@H](C)O | > 10 µM | > 10 | > 10 µM | – | > 10 | – | – | –
CC(=O)O[C@H]1C(=O)[C@@]2(C)[C@H]([C@H](OC(=O)c3ccccc3)[C@]3(O)C[C@H](OC(=O)[C@H](O)[C@@H](NC(=O)c4ccccc4)c4ccccc4)C(C)=C1C3(C)C)[C@]1(OC(C)=O)CO[C@@H]1C[C@@H]2O [PACLITAXEL] | 0.009 µM | 0.013 | 0.013 µM | – | 0.017 | – | – | –
CC(=O)/C=C/[C@]12O[C@@]1(C)C[C@@H](O)CC2(C)C | > 10 µM | > 10 | > 10 µM | – | > 10 | – | – | –
C=C(C)[C@@H]1CC[C@]2(C(=O)O)CC[C@]3(C)[C@H](CC[C@@H]4[C@@]5(C)CC[C@H](OC(=O)/C=C/c6ccc(O)c(OC)c6)C(C)(C)[C@@H]5CC[C@]43C)[C@@H]12 | > 10 µM | – | – | 5.4 | > 10 | 0.51 | – | –
C[C@H]1[C@H](C)CC[C@]2(CO)CC[C@]3(C)C(=CC[C@@H]4[C@@]5(C)CC[C@H](O)C(C)(C)[C@@H]5CC[C@]43C)[C@H]12 [UVAOL] | > 10 µM | > 10 | > 10 µM | > 10 | > 10 | > 10 | – | –
C=C(C)[C@H](O)CC[C@](C)(O)[C@H]1CC[C@]2(C)[C@@H]1CC[C@@H]1[C@@]3(C)CC[C@H](O)C(C)(C)[C@@H]3CC[C@]12C | > 10 µM | > 10 | > 10 µM | – | > 10 | – | – | –
C[C@H]1[C@H](C)CC[C@]2(C(=O)O)CC[C@]3(C)C(=CC[C@@H]4[C@@]5(C)CC[C@H](O)C(C)(C)[C@@H]5CC[C@]43C)[C@H]12 [URSOLIC ACID] | 11.1 µg/mL | – | 13.1 µg/mL | 0.031 | 5.9 | 3.5 | 11.1 to 13.1 (≈ 24.3 to 28.7 µM) | 11.1 to 13.1 (≈ 24.3 to 28.7 µM)
COc1c(C)c(O)c2c(c1C)O[C@H](c1ccc(O)cc1)CC2=O | > 10 µM | > 10 | 6 µM | – | > 10 | – | – | –
COc1cc2c(=O)oc3c(OC)c(O)cc4c(=O)oc(c1OC)c2c34 | > 10 µM | > 10 | > 10 µM | 1.6 | – | > 10 | – | –
CC1(C)CC[C@]2(C(=O)O)CC[C@]3(C)C(=CC[C@@H]4[C@@]5(C)CC[C@H](O)C(C)(C)[C@@H]5CC[C@]43C)[C@@H]2C1 [OLEANOLIC_ACID] | > 10 µM | > 10 | > 10 µM | 2.4 | > 10 | > 10 | – | –
C=C(C)[C@@H]1CC[C@]2(C(=O)OC)CC[C@]3(C(=O)O)[C@H](CC[C@@H]4[C@@]5(C)CC[C@H](O)C(C)(C)[C@@H]5CC[C@]43C)[C@@H]12 | > 10 µM | – | – | 1.5 | > 10 | > 10 | – | –
C=C(C)[C@@H]1CC[C@]2(CO)CC[C@]3(C)[C@H](CC[C@@H]4[C@@]5(C)CC[C@H](O)C(C)(C)[C@@H]5CC[C@]43C)[C@@H]12 [BETULIN] | > 10 µM | > 10 | > 10 µM | 8.8 | > 10 | > 10 | – | –
COc1c(OC)c2oc(=O)c3cc4c(c5oc(=O)c(c1OC)c2c53)OCO4 | > 10 µM | > 10 | > 10 µM | > 10 | – | > 10 | – | –
C=C(C)[C@@H]1CC[C@]2(C(=O)O)CC[C@]3(C(=O)O)[C@H](CC[C@@H]4[C@@]5(C)CC[C@H](O)C(C)(C)[C@@H]5CC[C@]43C)[C@@H]12 | > 10 µM | > 10 | > 10 µM | > 10 | > 10 | > 10 | – | –
CC1(C)C[C@H](O)C[C@@]2(C)OC(=O)C=C12 [LOLIOLIDE] | > 10 µM | > 10 | > 10 µM | > 10 | > 10 | > 10 | – | –
C=C(C)[C@@H]1CC[C@]2(C(=O)O)CC[C@]3(C)[C@H](CC[C@@H]4[C@@]5(C)C[C@@H](O)[C@H](OC(=O)/C=C/c6ccc(O)cc6)C(C)(C)[C@@H]5CC[C@]43C)[C@@H]12 | > 10 µM | > 10 | > 10 µM | 4.7 | > 10 | > 10 | – | –
C=C(C)[C@@H]1CC[C@]2(C(=O)O)CC[C@]3(C)[C@H](CC[C@@H]4[C@@]5(C)C[C@@H](O)[C@H](O)C(C)(C)[C@@H]5CC[C@]43C)[C@@H]12 [ALPHITOLIC ACID] | > 10 µM | > 10 | > 10 µM | 8.7 | > 10 | > 10 | – | –
COc1c(O)cc2c(=O)oc3c4c(cc5c(=O)oc1c2c35)OCO4 | > 10 µM | > 10 | > 10 µM | – | > 10 | > 10 | – | –
CC1(C)CC[C@]2(CO)CC[C@]3(C)C(=CC[C@@H]4[C@@]5(C)CC[C@H](O)C(C)(C)[C@@H]5CC[C@]43C)[C@@H]2C1 [ERYTHRODIOL] | > 10 µM | > 10 | > 10 µM | > 10 | > 10 | > 10 | – | –
CC(=O)/C=C/[C@@]1(O)C(C)=CC(=O)CC1(C)C | > 10 µM | > 10 | > 10 µM | – | – | > 10 | – | –
C=C(C)[C@@H]1CC[C@]2(C(=O)O)CC[C@]3(CO)[C@H](CC[C@@H]4[C@@]5(C)CC[C@H](O)C(C)(C)[C@@H]5CC[C@]43C)[C@@H]12 | > 10 µM | > 10 | > 10 µM | > 10 | > 10 | > 10 | – | –
COc1cc(C=O)cc(OC)c1O | > 10 µM | > 10 | > 10 µM | – | > 10 | – | – | –
C=C(C)[C@@H]1CC[C@]2(C(=O)O)CC[C@]3(C)[C@H](CC[C@@H]4[C@@]5(C)CC[C@H](O)C(C)(C)[C@@H]5CC[C@]43C)[C@@H]12 [BETULINIC ACID] | > 10 µM | – | – | – | > 10 | 3.5 | – | –
CC(=O)CC[C@@H](C1=C[C@@](C)(O)CCC1=O)C(C)C | > 10 µM | > 10 | > 10 µM | – | > 10 | – | – | –
C[C@H]1[C@H](C)CC[C@]2(C(=O)O)CC[C@]3(C)C(=CC[C@@H]4[C@@]5(C)CC[C@H](OC(=O)c6ccc(Cl)cc6)C(C)(C)[C@@H]5CC[C@]43C)[C@H]12 | > 10 µM | – | – | > 10 | > 10 | > 10 | – | –
COc1c(C)c(O)c2c(=O)cc(-c3ccc(O)cc3)oc2c1C [SIDEROXYLIN] | > 10 µM | > 10 | > 10 µM | > 10 | > 10 | > 10 | – | –
